Key:
Rattus norvegicus [1] = assay: Antihyperglycemic activity in Swiss albino rat model of streptozotocin-induced hyperglycemia assessed as reduction in blood glucose level at 0.36 mg/kg, po measured after 3 hrs by glucometer relative to control; type: functional; parameters: scale not given: the % may be the effect or the level left
Summary of the method: (§1)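 Adult male Swiss albino rats (200-300 g) acclimatized 24 h, then given streptozotocin 60.00 mg/kg i.p. in 0.90% sodium citrate buffer pH 4.50. Those with glucose >250.00 mg/dl at 72 h were used, six per group. Single oral dose; diabetic controls received 1% gum acacia vehicle. Tail blood glucose read by glucometer at 0 and 3 h; % reduction calculated.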

[2] = Agonist activity at SUR in Wistar rat islets of pancreas assessed as induction of glucose-stimulated insulin secretion preincubated for 1 hr followed by glucose addition measured after 30 mins by sandwich ELISA
Summary of the method: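 Islets from fed male-unspecified Wistar rats (200-250 g), pilocarpine-pretreated i.p., isolated by collagenase, then cultured overnight at 16 mmol/l glucose in CMRL-1066 with L-glutamine, gentamycin and 10% FCS at 37°C. Exposed 1 h to compound in DMSO (5, 10, 15, 20 uM), washed in Ringer HEPES, then 30 min at 37°C with 16.7 mmol/l glucose. Insulin measured by rat insulin sandwich ELISA (A450); EC50 reported.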

Rattus norvegicus [3] = assay: Antihyperglycemic activity in Swiss albino rat model of streptozotocin-induced hyperglycemia assessed as reduction in blood glucose level at 20 mg/kg, po measured after 3 hrs by glucometer relative to control; type: functional; parameters: scale not given: the % may be the effect or the level left; summary of the method: as §1
[4] = molecular target: T1, Peroxisome proliferator-activated receptor gamma (Homo sapiens, UniProt P37231); assay: Displacement of fluormone-PPARgamma Green from recombinant human N-terminal GST-tagged PPARgamma-LBD by fluorescence polarization assay
T1 sequence (P37231 whole entry): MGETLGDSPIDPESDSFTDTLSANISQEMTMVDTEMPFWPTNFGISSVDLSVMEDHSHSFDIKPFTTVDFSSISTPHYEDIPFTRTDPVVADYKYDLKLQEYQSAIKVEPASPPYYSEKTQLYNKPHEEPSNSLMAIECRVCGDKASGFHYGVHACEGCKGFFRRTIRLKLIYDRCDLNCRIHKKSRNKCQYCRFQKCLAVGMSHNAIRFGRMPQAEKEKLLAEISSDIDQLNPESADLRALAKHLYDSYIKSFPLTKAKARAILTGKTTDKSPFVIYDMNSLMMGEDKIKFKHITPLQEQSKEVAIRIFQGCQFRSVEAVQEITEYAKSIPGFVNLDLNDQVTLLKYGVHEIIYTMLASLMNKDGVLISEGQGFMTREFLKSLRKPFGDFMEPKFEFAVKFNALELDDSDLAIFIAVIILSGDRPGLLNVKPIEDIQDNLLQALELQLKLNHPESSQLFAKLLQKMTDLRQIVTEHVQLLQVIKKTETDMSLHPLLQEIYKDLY

CCC1=C(C)CN(C(=O)NCCc2ccc(S(=O)(=O)NC(=O)NC3CCC(C)CC3)cc2)C1=O (stereo unspecified)
Activity (Rattus norvegicus [1]): 26.53%
EC50 [2]: 0.73 to 4 µM

Cc1nc2ccccc2n(CC(=O)Nc2ccc(S(=O)(=O)NC(=O)Nc3ccccc3)cc2)c1=O
Activity (Rattus norvegicus [3]): 25.15%

O=C(CN1CC(=O)Nc2ccccc21)Nc1ccc(S(=O)(=O)NC(=S)NC2CCCCC2)cc1
Activity (Rattus norvegicus [3]): 13.08%

Cc1nc2ccccc2n(CC(=O)Nc2ccc(S(=O)(=O)NC(=O)NC3CCCCC3)cc2)c1=O
Activity (Rattus norvegicus [3]): 50.58%
IC50 [4]: 0.482 µM
EC50 [2]: 0.92 µM

O=C(CN1CC(=O)Nc2ccccc21)Nc1ccc(S(=O)(=O)NC(=S)Nc2ccccc2)cc1
Activity (Rattus norvegicus [3]): 2.88%

O=C1CN(C(=O)CNc2ccc(S(=O)(=O)NC(=O)Nc3ccccc3)cc2)c2ccccc2N1
Activity (Rattus norvegicus [3]): 22.01%

Cc1nc2ccccc2n(CC(=O)Nc2ccc(S(=O)(=O)NC(=S)NC3CCCCC3)cc2)c1=O
Activity (Rattus norvegicus [3]): 33.23%
IC50 [4]: 0.35 µM
EC50 [2]: 2.69 µM

CCCCNC(=O)NS(=O)(=O)c1ccc(NCC(=O)N2CC(=O)Nc3ccccc32)cc1
Activity (Rattus norvegicus [3]): 40.55%
IC50 [4]: 1.32 µM
EC50 [2]: 1.95 µM

CCCCNC(=S)NS(=O)(=O)c1ccc(NC(=O)Cn2c(=O)c(C)nc3ccccc32)cc1
Activity (Rattus norvegicus [3]): 43.84%
IC50 [4]: 0.369 µM
EC50 [2]: 2.82 µM

O=C(CN1CC(=O)Nc2ccccc21)Nc1ccc(S(=O)(=O)NC(=O)NC2CCCCC2)cc1
Activity (Rattus norvegicus [3]): 39.81%
IC50 [4]: 1.15 µM
EC50 [2]: 1.54 µM

O=C(CN1CC(=O)Nc2ccccc21)Nc1ccc(S(=O)(=O)NC(=O)Nc2ccccc2)cc1
Activity (Rattus norvegicus [3]): 21.89%

CCCCNC(=O)NS(=O)(=O)c1ccc(NC(=O)Cn2c(=O)c(C)nc3ccccc32)cc1
Activity (Rattus norvegicus [3]): 40.55%
IC50 [4]: 0.491 µM
EC50 [2]: 0.98 µM

CCCCNC(=S)NS(=O)(=O)c1ccc(NC(=O)CN2CC(=O)Nc3ccccc32)cc1
Activity (Rattus norvegicus [3]): 30.75%

O=C1CN(C(=O)CNc2ccc(S(=O)(=O)NC(=O)NC3CCCCC3)cc2)c2ccccc2N1
Activity (Rattus norvegicus [3]): 49.62%
IC50 [4]: 1.14 µM
EC50 [2]: 1.89 µM

Cc1nc2ccccc2n(CC(=O)Nc2ccc(S(=O)(=O)NC(=S)Nc3ccccc3)cc2)c1=O
Activity (Rattus norvegicus [3]): 20.54%

CCCCNC(=O)NS(=O)(=O)c1ccc(NC(=O)CN2CC(=O)Nc3ccccc32)cc1
Activity (Rattus norvegicus [3]): 45.1%
IC50 [4]: 1.29 µM
EC50 [2]: 1.69 µM

Cc1ccc(NC(=S)NS(=O)(=O)c2ccc(CCNS(=O)(=O)c3ccccc3)cc2)cc1
EC50 [2]: 100 µM

COc1ccc(NC(=S)NS(=O)(=O)c2ccc(CCNS(=O)(=O)c3ccccc3)cc2)cc1
EC50 [2]: 1000 µM

O=S(=O)(NCCc1ccc(S(=O)(=O)NC(=S)Nc2ccc(Cl)cc2)cc1)c1ccc(Cl)cc1
EC50 [2]: 33.3 µM

COc1ccc(NC(=S)NS(=O)(=O)c2ccc(CCNS(=O)(=O)c3ccc(Cl)cc3)cc2)cc1
EC50 [2]: 33.3 µM

O=C(NC1CCCCC1)NS(=O)(=O)c1ccc(CCNS(=O)(=O)c2ccccc2)cc1
EC50 [2]: 12.5 µM

CC1CCC(NC(=O)NS(=O)(=O)c2ccc(CCNS(=O)(=O)c3ccc(Cl)cc3)cc2)CC1 (stereo unspecified)
EC50 [2]: 2.04 µM

CC1CCC(NC(=O)NS(=O)(=O)c2ccc(CCNS(=O)(=O)c3ccc(Br)cc3)cc2)CC1 (stereo unspecified)
EC50 [2]: 1.6 µM

CC1CCC(NC(=O)NS(=O)(=O)c2ccc(CCNS(=O)(=O)c3ccccc3)cc2)CC1 (stereo unspecified)
EC50 [2]: 3.4 µM

O=C(NC1CCCCC1)NS(=O)(=O)c1ccc(CCNS(=O)(=O)c2ccc(Cl)cc2)cc1
EC50 [2]: 3.1 µM

O=C(NC1CCCCC1)NS(=O)(=O)c1ccc(CCNS(=O)(=O)c2ccc(Br)cc2)cc1
EC50 [2]: 2.4 µM

CC(=O)Nc1ccc(S(=O)(=O)NCCc2ccc(S(=O)(=O)NC(=O)NC3CCC(C)CC3)cc2)cc1C (stereo unspecified)
EC50 [2]: 7.14 µM

CC(=O)Nc1ccc(S(=O)(=O)NCCc2ccc(S(=O)(=O)NC(=O)NC3CCC(C)CC3)cc2)cc1 (stereo unspecified)
EC50 [2]: 20 µM

O=S(=O)(NCCc1ccc(S(=O)(=O)NC(=S)Nc2ccc(Cl)cc2)cc1)c1ccccc1
EC50 [2]: 33.3 µM

Reference: ChEMBL document CHEMBL3877322, “Design, synthesis, molecular modeling and anti-hyperglycemic evaluation of novel quinoxaline derivatives as potential PPARγ and SUR agonists” (Bioorg Med Chem, 2017)
